# Assay results: the RNAGym collection of RNA variant scans (doi:10.1126/science.aae0568)
# This sample holds only a part of the variants without activity.
# B1: tRNA (parent)
# chain: GUUCCGUUGGCGUAAUGGUAACGCGUCUCCCUCCUAAGGAGAAGACUGCGGGUUCGAGUCCCGUACGGAACG
# Variants of: B1
# Assay: yeast fitness relative to wild type (ratio to wild type); higher = fitter; tRNA-Arg(CCU), competitive growth, 37 C, YPD
# Method in brief: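 Gene amplicons from the start population and from each of six end populations were read by 100-nucleotide paired-end sequencing. Those end populations came from pooled Saccharomyces cerevisiae strains carrying tRNA-Arg(CCU) gene variants at the native locus, competed in YPD at 37°C for 24 hours. Fitness relative to wild type was worked out from changes in genotype frequencies. Genotypes needed ≥ 100 starting reads, and estimates < 0.5 were set to 0.5.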
row,Variant,yeast fitness
1,GUUCCGUUGGCGUAAUGGUAACGCGUCUCCCUCCUAUGGACAAGAGUGCGGGUUCGAGUCCCGUACGGAACG,≤ 0.5
2,GUUCCGUUGGCGUAAUGGUAACGCGUCUCCCUCCUAACGCGAAGACUGCGGGUUCGAGUCCCGUACGGAACG,1.02
3,GUUCCGUUGGCGUAAUGGUAACGCGUCUCCCUCCUAAAGAGAAGAAUGCGGGUUCGAGUCCCGUACGGAACG,0.993
4,GUUCCGUUGGCGUAAUGGUAACGCGUCUCCCUCCUAAAGAGAAGAUUGCGGGUUCGAGUCCCGUACGGAACG,0.798
5,GUUCCGUUGGCGUAAUGGUAACGCGUCUCCCUCCUAACGAGCAGACUGCGGGUUCGAGUCCCGUCCGGAACG,≤ 0.5
6,GUUCCGUUGGCGUAAUGGUAACGCGUCUCCCUCCUAACGAGGAGACUGCGGGUUCGAGUCCCGUACGGACCG,≤ 0.5
7,GUUCCGUUGGCGUAAUGGUAACGCGUCUCCCUCCUAACGAGAAGACUGCGGGUUCGAGUCCCGUCCGGAACG,0.578
8,GUUCCGUUGGCGUAAUGGUAACGCGUCUCCCUCCUAACGAGAAGACUGCGGGUUCGAGUCCCGUUCGGAACG,0.723
9,GUUCCGUUGGCGUAAUGGUAACGCGUCUCCCUCCUAUGGAGAAGACUACGGGUUCGAGUCUCGUACGGAACG,0.531
10,GUUCCGUUGGCGUAAUGGUAACGCGUCUCCCUCCUAAAGUGAAGACUGCGGGUUCGAGUCCCGUACGGAACG,0.747
11,GUUCCGUUGGCGUAAUGGUAACGCGUCUCCCUCCUAAAGUGAAGACUGCGGGUUCGAGUCCCGUGCGGAACG,≤ 0.5
12,GUUCCGUUGGCGUAAUGGUAACGCGUCUCCCUCCUAAAGAGAUGACUGCGGGUUCAAGUCCCAUACGGAACG,≤ 0.5
13,GUUCCGUUGGCGUAAUGGUAACGCGUCUCCCUCCUAUGGAGAAGACUGCGGGUUCGAGGUCCGUACGGAACG,≤ 0.5
14,GUUCCGUUGGCGUAAUGGUAACGCGUCUCCCUCCUAAAGCGAAGACUGCGGGUUCAAGUCCCGUAUGGACCG,≤ 0.5
15,GUUCCGUUGGCGUAAUGGUAACGCGUCUCCCUCCUAAAGAGAAGACUGCGGGUACGCGUCCCGUACGGAACG,0.551
16,GUUCCGUUGGCGUAAUGGUAACGCGUCUCCCUCCUAAAGACAAGACUGCGGGUUCGAGUCCCGUACGGAACG,0.659
17,GUUCCGUUGGCGUAAUGGUAACGCGUCUCCCUCCUAAAGAGAAGACUGCGGGUUCGAGGCCCGUACGGAACG,0.705
18,GUUCCGUUGGCGUAAUGGUAACGCGUCUCCCUCCUAUGGAGAAAACUGCGGGUUCGAGUCCCGUAUGGAACG,0.535
19,GUUCCGUUGGCGUAAUGGUAACGCGUCUCCCUCCUAAAGAGAAGACUGCGGGUUCGACUCCCGUACGGAACG,1

row,Variant,yeast fitness
1,GUUCCGUUGGCGUAAUGGUAACGCGUCUCCCUCCUAAAGAGAAGACUGCGGGUCCGAGUCCCGUACGGAACG,0.72
2,GUUCCGUUGGCGUAAUGGUAACGCGUCUCCCUCCUAUGGAGAAGACUCCGGGUUCGAGUCCCGUACGGAUCG,0.547
3,GUUCCGUUGGCGUAAUGGUAACGCGUCUCCCUCCUAACGAGAAGAAUGCGGGUUCGAGCCCCGUACGAAACG,≤ 0.5
4,GUUCCGUUGGCGUAAUGGUAACGCGUCUCCCUCCUAAAGAGAAGCCUGCGGGUUCGAGUCCCGUACGGAACG,0.818
5,GUUCCGUUGGCGUAAUGGUAACGCGUCUCCCUCCUAAAGAGAAGAAUGCGGGUUCGGGUCCCGUACGGAACG,0.769
6,GUUCCGUUGGCGUAAUGGUAACGCGUCUCCCUCCUAACGAGAAGAGUGGGCGUUCGAGUCUCGUACGGAACG,0.593
7,GUUCCGUUGGCGUAAUGGUAACGCGUCUCCCUCCUAAAGAGAAGACUGCGGGUUCGAGUCCCGUACAGAACG,0.881
8,GUUCCGUUGGCGUAAUGGUAACGCGUCUCCCUCCUAACGAGAAGACUGCGGGUUCGAGUCCCGUUUGGAACG,0.657
9,GUUCCGUUGGCGUAAUGGUAACGCGUCUCCCUCCUAUGGAGAAGACUGCGGGUUCGAGUCCCGUACGCAACG,0.837
10,GUUCCGUUGGCGUAAUGGUAACGCGUCUCCCUCCUAAAGAGAACACGGCGGGUUCGAGUCCCGUACGGAACG,≤ 0.5
11,GUUCCGUUGGCGUAAUGGUAACGCGUCUCCCUCCUAAAGAGAAGACUGCGGGUUCGAGUCCAGUACGGAACG,0.742
12,GUUCCGUUGGCGUAAUGGUAACGCGUCUCCCUCCUAAAGAGAAGACUGCGGGUUCGAGUCCGGUACGGAACG,0.648
13,GUUCCGUUGGCGUAAUGGUAACGCGUCUCCCUCCUAAAGAGAGGACUGCGGGUUCGAGUCCCGUACGGACCG,0.584
14,GUUCCGUUGGCGUAAUGGUAACGCGUCUCCCUCCUAAAGAGAAGACUGCGGGUUCGAGUCCCGUACGCAACG,0.823
15,GUUCCGUUGGCGUAAUGGUAACGCGUCUCCCUCCUAAAGAGAAGACUGCGGGUUCGAGUCCCGUACGAAACG,0.718
16,GUUCCGUUGGCGUAAUGGUAACGCGUCUCCCUCCUAAAGAGAAGACUGCGGGUUCAAGUCCCGUACGGAUCG,0.7
17,GUUCCGUUGGCGUAAUGGUAACGCGUCUCCCUCCUAAAGAGAAGACUGCGGGUUCGAGUCCGGUACGGAUCG,≤ 0.5
18,GUUCCGUUGGCGUAAUGGUAACGCGUCUCCCUCCUAAAGAGAAGACUGCGGGUUUGAGUCCCGUACGGAACG,0.849
19,GUUCCGUUGGCGUAAUGGUAACGCGUCUCCCUCCUAAAGAGAAGACUGCGGGUUGGAGUCCCGUACGGAACG,0.564
